The list is not random: actives were taken first. Their share in the collection is about 4.8%.
Beta apoptosis: beta cell apoptosis inhibition | INS-1E cytokine-induced death, ATP luminescence, 48 h; percent of positive-control rescue, neutral wells zero | protection from apoptosis, % (test concentration not listed) | actives 0.8% (n = 300,000) | AID 435005;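 active = Every replicate reaches about 75%, or at least half do and their mean reaches it too, limit read from the data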;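 also: higher means more ATP so stronger rescue from cytokine killing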
SKKanGAS inh: SKKanGAS growth inhibition | S. pyogenes SKKanGAS, kanamycin growth, BacTiter-Glo, 6 h | inhibition, % at 7.5 µM | AID 1662 | actives 1.3% (n = 300,000);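 active = mean replicate score, as percent of positive control median, at least 50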;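 also: strain carries kanamycin resistance gene driven by streptokinase promoter and grows in 40 µg/ml kanamycin; loss of luminescence reflects streptokinase promoter inhibition or plain growth inhibition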
Mdm2-MdmX inh: disrupts the human Mdm2-MdmX interaction; O15151+Q00987; SaOS-2 split-luciferase Mdm2/MdmX complementation, luminescence; inhibition, % at 8 µM; actives 3% (n = 330,000);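 active = inhibition of at least 50% at 8 µM in the primary screen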
UPR CHOP act: activators of apoptotic arm of unfolded protein response (CHOP). CHO-CHOP luciferase reporter, UPR activation, luminescence; percent of tunicamycin response over DMSO baseline. activation, % at 10 µM. actives 0.34% (n = 330,000). AID 449763;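 active = at 10 µM dose, activation of 40% or more, normalized to positive control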
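Test system: CHO CHOP reporter cells. Input: 500 CHO-CHOP cells per well. Medium: F12 with 10% FBS. Technique: luciferase luminescence. Measure: percent activation relative to tunicamycin control. Dosing: 10 µM compound, 0.5% DMSO. Timing: 16-18 h cell attachment, then 6 h compound exposure, 37 °C.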
UPR XBP1 act: adaptive UPR (XBP1) activation; activation, % at 20 µM; actives 0.33% (n = 330,000); AID 463104; CHO-XBP1 luciferase reporter, IRE1-XBP1 UPR activation, luminescence; percent of tunicamycin response, DMSO as zero;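 active = versus positive control, 20 µM dose yields 30% or more activation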
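Test system: CHO-XBP1 luciferase reporter cells | Buffer or medium: Serum-containing F12 medium, 10% FBS | Schedule: 6 h compound exposure at 37 °C, 5% CO2 | Detection: Steady-Glo luciferase glow luminescence, 10 min after reagent addition | Read-out basis: Activation, % of tunicamycin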
CSC inhib: cancer stem cell inhibition; cancer stem cell-like cells viability, luminescence; inhibition, % at 7.5 µM; actives 1.1% (n = 300,000); in the data active = inhibition above about 75%; tested in HMLE shEcad cells
Numbers stand for hits; 0 = inactive; - = no result given.

SMILES	Beta apoptosis	SKKanGAS inh	Mdm2-MdmX inh	UPR CHOP act	UPR XBP1 act	CSC inhib
Cc1ccc2c(Cl)cc(Cl)c(OCC(=O)NC(C)(C)C)c2n1	0	49.9	0	0	0	0
CCC(C)Sc1ccc([C@H]2N[C@@](Cc3ccccc3)(C(=O)OC)[C@H]3C(=O)N(CC)C(=O)[C@@H]23)cc1OC (stereo not given in full)	-	0	0	0	0	0
OC(CNCCc1ccc(C(F)(F)F)cc1)COc1ccc2ccccc2c1 (stereo not given)	0	0	0	0	0	77
c1ccc(-c2cn(-c3ccccc3)c3ncnc(N4CCCCC4)c23)cc1	0	67	0	0	0	0
Cn1cccc1-c1cc(C(=O)N/N=C/c2ccc([N+](=O)[O-])cc2)[nH]n1	0	0	0	0	0	0
Oc1ccc(-c2csc(-c3c[nH]c4ccccc34)n2)c(O)c1	-	0	0	0	0	90
Cc1coc(NC(=O)CSc2nc(-c3ccc(Cl)cc3)cc(C(F)(F)F)c2C#N)n1	0	0	0	0	0	0
Cc1nnc(SCC2=C(C(=O)O)N3C(=O)C(NC(=O)Cn4nc(C(F)F)cc4C)C3SC2)s1 (stereo not given)	0	112	0	0	0	0
Cc1ccc2c(c1C)OC(=O)CC2c1ccccc1 (stereo not given)	0	0	0	0	0	0
COc1ccccc1NS(=O)(=O)c1cc(NC(=O)c2sccc2C)ccc1N1CCOCC1	0	0	0	0	0	0
Oc1c(Br)cc(Br)cc1CNc1cccc2cccnc12	0	89	0	0	0	0
CC[C@@]12C(=O)N(c3cccc(Cl)c3)C(=O)N1[C@H](c1ccc(Br)cc1)[C@@H]1C(=O)N(C(C)(C)C)C(=O)[C@@H]12	0	0	0	0	0	0
CN(Cc1c(F)cccc1Cl)C(=O)c1cc2ccccc2o1	99	0	0	0	0	0
Nc1c(Cl)cc(C2=NCCn3c2c2ccc([N+](=O)[O-])cc2[n+]3[O-])cc1Cl	0	68	0	0	0	0
CC(NC(=O)/C(C#N)=C/c1cn(-c2ccccc2)nc1-c1ccc(F)cc1)c1ccccc1 (stereo not given)	0	0	0	0	0	0
COC(=O)[C@@]1(Cc2ccc(F)cc2)[C@H]2c3cc(C(=O)N4CCCC4)n(Cc4ccc(C(F)(F)F)nc4)c3C[C@H]2CN1C(=O)c1ccccc1	0	0	0	0	0	0
COc1cccc(C2c3[nH]c4ccccc4c3C[C@H]3C(=O)N(c4ccccc4C(=O)NCCCN4CCOCC4)C(=O)N23)c1 (stereo not given in full)	-	0	0	0	0	0
CCn1c(=O)c(C(=O)NNC(=O)c2ccccc2F)c(O)c2ccccc21	0	90	0	0	0	0
Cc1ccc(NC(=O)c2ccc(Cl)c(S(=O)(=O)Nc3c(C)n(C)n(-c4ccccc4)c3=O)c2)cc1Cl	-	-	0	0	0	-
Cc1ccc(NC(=O)c2cc(C)nc3ccccc23)cc1	0	0	0	0	0	0
CC(=O)OCC1=C(C(=O)O)N2C(=O)C(NC(=O)CCn3nc(C)c(Cl)c3C)C2SC1 (stereo not given)	0	95	0	0	0	0
CC(C)c1nc2sc3c(NCc4ccccc4)ncnc3c2c2c1COC(C)(C)C2	0	0	0	0	0	0
CN1CCN(c2ncnc3c2[nH]c2ccc(F)cc23)CC1	0	0	0	0	0	0
CC(C)CC(=O)NC(=S)N(Cc1ccccc1)Cc1ccccc1	0	53.6	0	0	0	0
CCCc1ccc(C(=O)NNc2ccc(F)cc2)cc1	0	0	0	0	0	94
SMILES	Beta apoptosis	SKKanGAS inh	Mdm2-MdmX inh	UPR CHOP act	UPR XBP1 act	CSC inhib
COC(=O)[C@]1(C)N[C@H](CN(C)C(=O)C2CCCCC2)[C@@H]2C(=O)N(Cc3ccccc3)C(=O)[C@@H]21	-	-	0	0	0	-
Cc1onc(-c2c(F)cccc2Cl)c1C(=O)Nc1ccc(Cl)c(S(=O)(=O)N(C)C)c1	0	-	0	0	0	0
COc1ccccc1CCn1c(N)cc(=O)[nH]c1=O	0	0	0	0	0	0
CCOc1ccccc1OCCCC(=O)Nc1cccc(-n2cnnn2)c1C	0	-	0	0	0	-
OC(CNCCc1ccc(C(F)(F)F)cc1)COc1cccc2ccccc12 (stereo not given)	0	0	0	0	0	96
O=C(NC(=S)Nc1ccccc1N1CCCC1)c1ccccc1Br	0	81	0	0	0	0

High-throughput results as filed in PubChem.
